In brackets after ≈: the same amount, converted by molar mass. *1 amine or outer side, *2 acyl side, *3 side chain or, on linkers, in order; H or OH if unused. Where a SMILES comes first, the peptide text is derived from it. Bridges are numbered along the chain shown (N, C = ends). Roman numbers before positions name the chains, in order. [ ]: non-standard residue; d: D form. Actinocin(9to1) = Cc1c2oc3c(C)ccc(C(=O)[*:1])c3nc-2c(C(=O)[*:2])c(N)c1=O; NMeV = CN[C@H](C(=O)O)C(C)C; Sar = CNCC(=O)O
Key:
Calf thymus DNA [1] = test: Apparent number of binding sites per base pairs in DNA; format: nucleic-acid assay; settings: Bos taurus
Summary of the method: (§1)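 Calf thymus DNA; spectral titration; binding isotherms in 0.01 M phosphate buffer, pH 7.0, 20 °C; Kapp (per base pair) and Bapp (drug binding sites per base pair) taken from Scatchard plot.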

Calf thymus DNA [2] = test: Apparent binding constant calf thymus DNA-drug complex; format: nucleic-acid assay; settings: Bos taurus; summary of the method: as §1
P388 [3] = test: Median survival time of the P388 cells implanted CDF1 male mice in vivo; format: functional, Mus musculus
Summary of the method: (§2)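 CDF1 male mice, groups of seven, given 10^6 P388 cells ip on day 0; drug ip in 5% DMSO–saline on days 1, 5 and 9; controls received vehicle; range of doses tested, optimal nontoxic dose listed; median survival time; %ILS = (treated − control)/control × 100; average of two or more experiments.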

P388 [4] = test: Optimal dose for antitumor activity was measured in P388 cells of CDF1 male mice in vivo; format: functional, Mus musculus; summary of the method: as §2
P388 [5] = test: Concentration required for 50% inhibition of incorporation of labeled thymidine by p388 cells for synthesis of DNA (in vitro); format: functional; settings: Mus musculus, read-out: ED50 (the source's name)
P388 [6] = test: Concentration required for 50% inhibition of incorporation of labeled uridine by P388 cells for the synthesis of RNA (in vitro); format: functional; settings: Mus musculus, read-out: ED50 (the source's name)
P388 [7] = test: Percent of increased life span of P388 cells implanted CDF1 male mice; format: functional, Mus musculus; summary of the method: as §2
CCRF-CEM = test: In vitro antitumor activity against human lymphoblastic leukemia cells.; format: functional; settings: read-out: ID50 (the source's name)
Summary of the method: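 Human lymphoblastic leukemia CCRF-CEM cells grown in suspension culture; growth inhibition in vitro; ID50 (ng/mL) reported as the 50% inhibitory dose.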

Bos taurus = organism: Bos taurus; test: Thermal denaturation (deltaTm) of compound against calf thymus DNA was measured; format: ADME; settings: cattle, in vitro
Summary of the method: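 Calf thymus DNA (MW 100 000–500 000) in 0.01 M phosphate, 5 × 10^-3 M EDTA, pH 7.0; drug 7 × 10^-4 M, DNA nucleotide 7 × 10^-3 M; 259 nm absorbance read at 0.25–1.0 °C steps; Tm taken at 50% hyperchromicity; ΔTm = complex Tm minus DNA Tm.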

SMILES	Bapp (Calf thymus DNA [1])	K app (Calf thymus DNA [2]) [M⁻¹]	MST (P388 [3]) [days]	Optimal dose (P388 [4]) [mg/kg]	EC50 (P388 [5]) [nM]	EC50 (P388 [6]) [nM]	ILS (P388 [7]) [%]	IC50 (CCRF-CEM) [µg/mL]	Delta Tm (Bos taurus)
Cc1c2oc3c(C)c(O)c(N)c(C(=O)N[C@@H]4C(=O)N[C@H](C(C)C)C(=O)N5CCC[C@H]5C(=O)N(C)CC(=O)N(C)[C@@H](C(C)C)C(=O)O[C@H]4C)c3nc-2c(C(=O)N[C@@H]2C(=O)N[C@H](C(C)C)C(=O)N3CCC[C@H]3C(=O)N(C)CC(=O)N(C)[C@@H](C(C)C)C(=O)O[C@H]2C)cc1=N	0.121	2.3e+07	–	–	–	–	–	–	–
CCCOc1cc(C(=O)N[C@@H]2C(=O)N[C@H](C(C)C)C(=O)N3CCC[C@@H]3C(=O)N(C)CC(=O)N(C)[C@@H](C(C)C)C(=O)O[C@@H]2C)c2nc3c(C(=O)N[C@H]4C(=O)N[C@@H](C(C)C)C(=O)N5CCC[C@H]5C(=O)N(C)CC(=O)N(C)[C@H](C(C)C)C(=O)O[C@H]4C)c(N)c(=O)c(C)c-3oc2c1C	0.078	2.1e+06	–	–	–	–	–	–	–
Cc1c2oc3c(C)c(O)c(N)c(C(=O)N[C@H]4C(=O)N[C@@H](C(C)C)C(=O)N5CCC[C@H]5C(=O)N(C)CC(=O)N(C)[C@H](C(C)C)C(=O)O[C@H]4C)c3nc-2c(C(=O)N[C@@H]2C(=O)N[C@H](C(C)C)C(=O)N3CCC[C@@H]3C(=O)N(C)CC(=O)N(C)[C@@H](C(C)C)C(=O)O[C@@H]2C)c/c1=N/Cc1ccco1	0.055	3.8e+06	–	–	–	–	–	–	–
Cc1c2oc3c(C)c(O)c(N)c(C(=O)N[C@H]4C(=O)N[C@@H](C(C)C)C(=O)N5CCC[C@H]5C(=O)N(C)CC(=O)N(C)[C@H](C(C)C)C(=O)O[C@H]4C)c3nc-2c(C(=O)N[C@@H]2C(=O)N[C@H](C(C)C)C(=O)N3CCC[C@@H]3C(=O)N(C)CC(=O)N(C)[C@@H](C(C)C)C(=O)O[C@@H]2C)c/c1=N/Cc1ccccc1	0.049	5.8e+06	–	–	–	–	–	–	–
Cc1c2oc3c(C)c(O)c(N)c(C(=O)N[C@H]4C(=O)N[C@@H](C(C)C)C(=O)N5CCC[C@H]5C(=O)N(C)CC(=O)N(C)[C@H](C(C)C)C(=O)O[C@H]4C)c3nc-2c(C(=O)N[C@@H]2C(=O)N[C@H](C(C)C)C(=O)N3CCC[C@@H]3C(=O)N(C)CC(=O)N(C)[C@@H](C(C)C)C(=O)O[C@@H]2C)cc1=O	0.1	3.2e+07	–	–	–	–	–	–	–
Cc1c2oc3c(C)c(O)c(N)c(C(=O)N[C@H]4C(=O)N[C@@H](C(C)C)C(=O)N5CCC[C@H]5C(=O)N(C)CC(=O)N(C)[C@H](C(C)C)C(=O)O[C@H]4C)c3nc-2c(C(=O)N[C@@H]2C(=O)N[C@H](C(C)C)C(=O)N3CCC[C@@H]3C(=O)N(C)CC(=O)N(C)[C@@H](C(C)C)C(=O)O[C@@H]2C)c/c1=N/Cc1ccc[nH]1	0.055	9.2e+07	–	–	–	–	–	–	–
Cc1c2oc3c(C)c(O)c(N)c(C(=O)N[C@H]4C(=O)N[C@@H](C(C)C)C(=O)N5CCC[C@H]5C(=O)N(C)CC(=O)N(C)[C@H](C(C)C)C(=O)O[C@H]4C)c3nc-2c(C(=O)N[C@@H]2C(=O)N[C@H](C(C)C)C(=O)N3CCC[C@@H]3C(=O)N(C)CC(=O)N(C)[C@@H](C(C)C)C(=O)O[C@@H]2C)c/c1=N/Cc1cccc(Oc2ccccc2)c1	0.055	8.8e+06	–	–	–	–	–	–	–
Cc1c2oc3c(C)c(O)c(N)c(C(=O)N[C@@H]4C(=O)N[C@H](C(C)C)C(=O)N5CCC[C@H]5C(=O)N(C)CC(=O)N(C)[C@@H](C(C)C)C(=O)O[C@@H]4C)c3nc-2c(C(=O)N[C@@H]2C(=O)N[C@H](C(C)C)C(=O)N3CCC[C@H]3C(=O)N(C)CC(=O)N(C)[C@@H](C(C)C)C(=O)O[C@@H]2C)cc1=O	–	–	24	1.2	5080	3220	129	0.95 (≈ 0.747 µM)	–
Cc1c2oc3c(C)c(OC(=O)C45CC6CC(CC(C6)C4)C5)cc(C(=O)N[C@@H]4C(=O)N[C@H](C(C)C)C(=O)N5CCC[C@H]5C(=O)N(C)CC(=O)N(C)[C@@H](C(C)C)C(=O)O[C@@H]4C)c3nc-2c(C(=O)N[C@@H]2C(=O)N[C@H](C(C)C)C(=O)N3CCC[C@H]3C(=O)N(C)CC(=O)N(C)[C@@H](C(C)C)C(=O)O[C@@H]2C)c(N)c1=O	–	–	28	0.5	730	176	167	0.2 (≈ 0.14 µM)	–
Cc1c2oc3c(C)c(O)c(N)c(C(=O)N[C@H]4C(=O)N[C@@H](C(C)C)C(=O)N5CCC[C@H]5C(=O)N(C)CC(=O)N(C)[C@H](C(C)C)C(=O)O[C@H]4C)c3nc-2c(C(=O)N[C@@H]2C(=O)N[C@H](C(C)C)C(=O)N3CCC[C@@H]3C(=O)N(C)CC(=O)N(C)[C@@H](C(C)C)C(=O)O[C@@H]2C)c/c1=N/Cc1ccc(Cl)c(Cl)c1	0.058	2.6e+07	–	–	–	–	–	–	–
COc1cc(C(=O)N[C@@H]2C(=O)N[C@H](C(C)C)C(=O)N3CCC[C@H]3C(=O)N(C)CC(=O)N(C)[C@@H](C(C)C)C(=O)O[C@@H]2C)c2nc3c(C(=O)N[C@@H]4C(=O)N[C@H](C(C)C)C(=O)N5CCC[C@H]5C(=O)N(C)CC(=O)N(C)[C@@H](C(C)C)C(=O)O[C@@H]4C)c(N)c(=O)c(C)c-3oc2c1C	–	–	19	0.6	628	69	81	0.16 (≈ 0.124 µM)	–
CCOc1cc(C(=O)N[C@@H]2C(=O)N[C@H](C(C)C)C(=O)N3CCC[C@@H]3C(=O)N(C)CC(=O)N(C)[C@@H](C(C)C)C(=O)O[C@@H]2C)c2nc3c(C(=O)N[C@H]4C(=O)N[C@@H](C(C)C)C(=O)N5CCC[C@H]5C(=O)N(C)CC(=O)N(C)[C@H](C(C)C)C(=O)O[C@H]4C)c(N)c(=O)c(C)c-3oc2c1C	0.097	6.9e+06	–	–	–	–	–	–	–
COc1cc(C(=O)N[C@@H]2C(=O)N[C@H](C(C)C)C(=O)N3CCC[C@@H]3C(=O)N(C)CC(=O)N(C)[C@@H](C(C)C)C(=O)O[C@@H]2C)c2nc3c(C(=O)N[C@H]4C(=O)N[C@@H](C(C)C)C(=O)N5CCC[C@H]5C(=O)N(C)CC(=O)N(C)[C@H](C(C)C)C(=O)O[C@H]4C)c(N)c(=O)c(C)c-3oc2c1C	0.11	7.7e+06	–	–	–	–	–	–	–
Cc1c2oc3c(C)ccc(C(=O)N[C@@H]4C(=O)N[C@H](C(C)C)C(=O)N5CCC[C@H]5C(=O)N(C)CC(=O)N(C)[C@@H](C(C)C)C(=O)O[C@@H]4C)c3nc-2c(C(=O)N[C@@H]2C(=O)N[C@H](C(C)C)C(=O)N3CCC[C@H]3C(=O)N(C)CC(=O)N(C)[C@@H](C(C)C)C(=O)O[C@@H]2C)c(N)c1=O [DACTINOMYCIN] (I: T[dV]P[Sar][NMeV] / II: T[dV]P[Sar][NMeV]; ester I:1-I:C, II:1-II:C; linker I:N-II:N via Actinocin(9to1))	0.108	2.3e+07	24	0.125	996	46	129	0.06 (≈ 0.0478 µM)	7.1
CCCCOc1cc(C(=O)N[C@@H]2C(=O)N[C@H](C(C)C)C(=O)N3CCC[C@@H]3C(=O)N(C)CC(=O)N(C)[C@@H](C(C)C)C(=O)O[C@@H]2C)c2nc3c(C(=O)N[C@H]4C(=O)N[C@@H](C(C)C)C(=O)N5CCC[C@H]5C(=O)N(C)CC(=O)N(C)[C@H](C(C)C)C(=O)O[C@H]4C)c(N)c(=O)c(C)c-3oc2c1C	–	1.1e+06	–	–	–	–	–	–	–
CCCNc1c(C(=O)N[C@@H]2C(=O)N[C@H](C(C)C)C(=O)N3CCC[C@H]3C(=O)N(C)CC(=O)N(C)[C@@H](C(C)C)C(=O)O[C@@H]2C)c2nc3c(C(=O)N[C@@H]4C(=O)N[C@H](C(C)C)C(=O)N5CCC[C@H]5C(=O)N(C)CC(=O)N(C)[C@@H](C(C)C)C(=O)O[C@@H]4C)ccc(C)c3oc-2c(C)c1=O	–	–	17	1.2	> 5500	1820	55	0.45 (≈ 0.347 µM)	–
Cc1c2oc3c(C)ccc(C(=O)N[C@@H]4C(=O)N[C@H](C(C)C)C(=O)N5CCC[C@H]5C(=O)N(C)CC(=O)N(C)[C@@H](C(C)C)C(=O)O[C@@H]4C)c3nc-2c(C(=O)N[C@@H]2C(=O)N[C@H](C(C)C)C(=O)N3CCC[C@H]3C(=O)N(C)CC(=O)N(C)[C@@H](C(C)C)C(=O)O[C@@H]2C)c(NCCCCCCCCCCN)c1=O	–	–	18	1.8	2700	700	64	0.28 (≈ 0.198 µM)	–
